Here are results for three compounds from article PMC3736319 (Antiviral therapy, 2012).

SMILES strings stand for the structures. Entries after “also recorded” stand apart in the source; their conditions may differ. Read-outs that look alike come from different tables or passages of the source.

Series [1] is classed as in vivo, human (HIV-infected subjects). Conditions: human, plasma, 400 mg. The essentials:
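HIV-infected adults on a steady-state nucleoside backbone (600 mg once daily, plus two NRTIs, no tenofovir) were randomized 1:1 to a crossover: boosted protease inhibitor 900/100 mg once daily or integrase inhibitor 400 mg twice daily, 14 days each. On days 15 and 29, after a standardized breakfast, serial plasma was drawn over 24 h (protease inhibitor, booster) or 12 h (integrase inhibitor) and measured by a validated assay. Non-compartmental linear–linear trapezoidal AUC0–24 or AUC0–12.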

A short description of series [2]: Steady-state intracellular carbovir triphosphate. The class given is in vivo, human (HIV-infected subjects).
Series [3] in a line: Steady-state plasma pharmacokinetics of abacavir. It counts as in vivo, human (HIV-infected subjects). The settings on record: for Change in plasma ABC concentrations: in the presence of raltegravir versus ABC alone.
For series [4] the following is noted: cited from earlier work.
Where [5] appears, read: PBMC, ABC 600 mg once daily alone, steady state, n=19.
Where [6] appears, read: in the presence of darunavir/ritonavir versus ABC alone.
The mark [7] stands for this setting: with darunavir/ritonavir versus ABC alone.
The mark [8] stands for this setting: with raltegravir versus ABC alone.

One may read the AUC(0-t) as the area under the concentration-time curve up to a stated or last time point. Read a high AUC(0-t) as more exposure. In series [1], `Cc1nnc(C(=O)NC(C)(C)c2nc(C(=O)NCc3ccc(F)cc3)c(O)c(=O)n2C)o1` [raltegravir] gave an AUC(0-t) of 2410 ng·h/mL.

Consider `Nc1nc(=O)c2ncn([C@H]3C=C[C@@H](COP(=O)(O)OP(=O)(O)OP(=O)(O)O)C3)c2[nH]1` [CBV-TP, carbovir 5′-triphosphate], for which, in series [2] (setting [5]), the “Intracellular CBV-TP AUC0–24, geometric mean (90% CI)” value is 4,459 (4,060, 5,802) fmol•h/million cells; the “Intracellular CBV-TP Cmax, geometric mean (90% CI)” value was 329 (298, 450) fmol/million cells; the “Intracellular CBV-TP Ctrough, geometric mean (90% CI)” value is 107 (96, 143) fmol/million cells. The “Inter-individual variability in intracellular CBV-TP pharmacokinetic parameters” value in series [2] (during coadministration of ABC and darunavir/ritonavir or raltegravir) is given as above 43%. In addition, in series [2] (setting [6]), the “Change in intracellular CBV-TP Cmax and AUC0–24” value is recorded as “no other significant change; also recorded: not significantly different”; the “Decrease in intracellular CBV-TP Ctrough” value was 32%. Further, the “Change in intracellular CBV-TP concentrations” value in series [2] (in the presence of raltegravir versus ABC alone) is “did not lead to any significant alteration; also recorded: No significant changes”. For the same compound, the “Decrease in intracellular CBV-TP Ctrough” value in series [2] (in the presence of raltegravir versus ABC alone, not statistically significant) is given as 43%. Besides, the “Intracellular CBV-TP Ctrough, GMR (90% CI)” value in series [2] (setting [7]) is given as 0.68 (0.48, 0.95). Besides, the “Intracellular CBV-TP Ctrough, GMR (90% CI)” value in series [2] (setting [8]) is on record as 0.57 (0.33, 1.00).

Usually Cmax stands for the peak of the concentration-time curve. In turn, `Nc1nc(NC2CC2)c2ncn([C@H]3C=C[C@@H](CO)C3)c2n1` [ABC, abacavir] gave an AUC(0-t) in series [3] (human, plasma, 600 mg) of 13500 ng·h/mL. For the same compound, the Cmax in series [3] (human, plasma, 600 mg) was 4010 ng/mL. Moreover, the concentration at 24 h in series [3] (human, plasma, 600 mg) is 4.3 ng/mL. In series [3] (setting [6]), the “Decrease in plasma ABC AUC (exposure)” value came to 27%. Besides, in series [3] (setting [6]), the “Decrease in plasma ABC Cmax” value is recorded as 22%. Moreover, the “Decrease in plasma ABC Ctrough” value in series [3] (setting [6]) is 38%. In addition, the results for the “Change in plasma ABC concentrations” value in series [3] and in series [3] (listed as abacavir) were “No significant changes” and “no changes”, respectively. In series [3] (plasma, across study phases), the “Inter-individual variability in ABC Ctrough” value was above 87%. Further, the “Plasma ABC Ctrough, GMR (90% CI)” value was 0.62 (0.50, 0.77) in series [3] (setting [7]) and 0.83 (0.62, 1.11) in series [3] (setting [8]). The “Decrease in ABC plasma exposure” value in series [4] (in combination with boosted atazanavir) is listed as 17%; in series [4] (in combination with boosted lopinavir), 32%; in series [4] (in combination with boosted tipranavir) it was 40%. In addition, in series [4] (with high doses of ethanol), the “Increase in ABC plasma exposure” value was 41%.
